Here are results for 39 compounds from ChEMBL document CHEMBL4513216, “Probing the Open Global Health Chemical Diversity Library for Multistage-Active Starting Points for Next-Generation Antimalarials” (ACS Infect Dis, 2020).

The nature of the series: Toxicity liver stage against HepG2, at 10uM. Further details: test concentration 10 uM, cell line HepG2-A16-CD81EGFP. Format: cell-based. The conditions noted are these: human, HepG2-A16-CD81EGFP cells; read-out: INHIBITION
In outline: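 Uninfected HepG2-A16-CD81EGFP cells, 3 × 10^3 per well, 1536-well, plated on prespotted compound at 10 μM final, parasite-free screening media added to match infected plates; puromycin 10 μM positive, DMSO 0.5% negative; run in parallel with 48 h PbLuc assay at 37 °C, 5% CO2; viability by CellTiter-Glo luminescence, normalized to controls.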

The structures appear in SMILES notation.

In the case of `CNC(=O)[C@@H]1C[C@H](N)CN1S(=O)(=O)c1cc(Cl)c(Cl)s1`, the cytotoxicity at 10 µM was 1.27%. Turning to `COc1cccc(S(=O)(=O)NC(=O)C2CC(c3ccccc3)=NO2)c1` (centres undefined), the cytotoxicity at 10 µM was 3.73%. The same measure for `CCNC(=O)NC(=O)CN1CCC(c2cccc(F)c2)C1` (centres undefined): -9.45%; for `N#CCCSc1nnc(Cc2ccccc2F)o1`: -11.7%.

In the case of `Cc1nc(C2CN(C)CCO2)cc(N2CCC(C(N)=O)CC2)n1` (centres undefined), the cytotoxicity at 10 µM is -22.8%.

As to `COc1cccc(NC(=O)NC(C)c2ccc3c(c2)CC(=O)N3)c1` (centres undefined), the cytotoxicity at 10 µM is -3.49%. The same measure for `Cc1nc(-c2cc(C(=O)NCCN3CCOCC3)c3ccccn23)cs1`: 3.59%. The same measure for `O=C(NCC(O)c1cccc(F)c1)C1CCN(C(=O)C2CCC2)CC1` (centres undefined): 4.43%; for `COc1cc(Cl)cc(C(=O)N2CCC3(CC2)CNC(=O)C3)c1`: -18.1%. In the case of `CC(=O)N1CCC2(CC1)CN(C)CC[C@H]2C(F)(F)F`, the cytotoxicity at 10 µM was -153%.

`O=C(C1CC1)N(Cc1ccc2cc[nH]c2c1)C1CC1`: the cytotoxicity at 10 µM is -2.98%. With `O=C1CC(N(C(=O)c2ccc(F)c(C(F)(F)F)c2)C2CC2)C(=O)N1` (centres undefined), the cytotoxicity at 10 µM was -10.5%. The same measure for `CC1CN(C(=O)c2ccnc(-n3cncn3)c2)c2ccccc2S1` (centres undefined): -5.69%; for `COC(=O)CC(c1ccc(O)c(Cl)c1)c1oc(C)cc(=O)c1O` (centres undefined): -8.59%; for `CCN1C[C@H]2CCN(C(=O)Nc3ccccc3C)CC[C@H]2S1(=O)=O`: 1.08%. Turning to `Cc1c[nH]nc1C1CCN(S(=O)(=O)N(C)C)C1` (centres undefined), the cytotoxicity at 10 µM was -13%.

As for `Cc1cc(NC(=O)C(C#N)Cc2cnn(C)c2C)no1` (centres undefined), the cytotoxicity at 10 µM was found to be 4.58%. Under `O=C(NCc1cccnc1N1CCc2ccccc2C1)c1cc(=O)[nH][nH]1` stands 6.99%; under `CCN(CC)CCNC(=O)c1nn(CC)cc1Cl`, 2.58%. As for `O=C(CCC(=O)c1ccccc1)NC1(C(=O)NCC2CC2)CCCC1`, the cytotoxicity at 10 µM is 2.26%. The same measure for `CCOC(=O)[C@]12CCCN(Cc3ccsc3)C[C@H]1CN(CCOC)C2`: -127%. Under `Cc1cccc(N2N=C(C(=O)NC(C)CCc3ccco3)CCC2=O)c1` (centres undefined) stands -10.1%; under `CC(NC1CCN(CCS(C)(=O)=O)CC1)c1cnn(C(C)C)c1` (centres undefined), -0.132%. On to `CC(=O)N1CCN(C[C@H]2CC[C@@H](Cc3ccc4ncccc4c3)O2)CC1`, for which the cytotoxicity at 10 µM was -9.14%.

Consider `Cc1ccc(C(=O)N2CCC3(CCCCC3)C2)c(=O)[nH]1`, for which the cytotoxicity at 10 µM was -2.47%.

For `Cn1cc(-c2nc(CNCCn3cccn3)cs2)cn1`, the cytotoxicity at 10 µM was -13%. Regarding `OCCN1CCC(CNCCOCC(F)(F)F)CC1`, the cytotoxicity at 10 µM was -0.903%.

With `Cc1ccc(N2CCCC3(CCN(C(=O)NC4CCCC4)C3)C2)nn1` (centres undefined), the cytotoxicity at 10 µM is -114%. Under `COCC(=O)N1C[C@H]2CNC[C@@]2(C(=O)NCc2cccc3[nH]ccc23)C1` stands 6.65%. With `Cc1cnc(CN(Cc2ccccc2)CC2CCOCC2)cn1`, the cytotoxicity at 10 µM came out at 15.6%. Consider `COc1cccc2c1OCC(C(=O)NCCc1nnc(C)s1)C2` (centres undefined), for which the cytotoxicity at 10 µM was -42.1%.

On to `COc1cccc(CN2CCC3(CCN(C(=O)[C@H]4CCCO4)CC3)C2)c1`, for which the cytotoxicity at 10 µM was found to be 6.57%. `CN1[C@@H]2CC[C@H]1CN(c1nc(-c3ccncc3)nc3c1cnn3C)CC2`: the cytotoxicity at 10 µM is 38.7%.

As to `CC(C)N1CCc2c(CN(C)Cc3ccco3)cncc2C1`, the cytotoxicity at 10 µM is -2.39%. The same measure for `NC(=O)Nc1cccc(Oc2ccccn2)c1`: 4.39%. As to `CN(Cc1c(F)cccc1Cl)C(=O)Nc1cnn(CC(N)=O)c1`, the cytotoxicity at 10 µM was -6.39%. The same measure for `COc1cc(C(C)NCc2ncccc2C)ccc1SC(F)F` (centres undefined): -8.47%; for `O=C(c1cc(-n2cccn2)ccn1)N(CC1CCC1)CC(F)(F)F`: 6.4%; for `COc1ccc2c(c1)C(=O)NC1(CC2)CCN(Cc2ccncc2)C1` (centres undefined): 3.44%.
